Published values from different studies.
Lines come from different studies, so protocols differ.
Target: cGMP-dependent protein kinase 2 (PRKG2, Homo sapiens, UniProt Q13237)

For `C[C@H]1CCN(c2nccc(-c3cnn4ncccc34)n2)C1`, the remaining binding was 80% (binding; 1 µM).
With `Cc1ccc(C(=O)Nc2ccc(CN3CCN(C)CC3)c(C(F)(F)F)c2)cc1C#Cc1cnc2cccnn12` the remaining activity was 82% (enzyme activity, inhibitor; 23.5 nM).
The remaining binding of `Cc1cc(-n2nc(Cc3cc(F)cc(C(F)(F)F)c3)nc2C)ccc1C(N)=O` is reported as 86% (cell-free assay, competition with immobilised ligand; 1 µM).
For `C=CC(=O)Nc1cc(Nc2nccc(Nc3cc(Cl)c(F)cc3C(C)(C)O)n2)c(OC)cc1N1CC[C@@H](N(C)C)C1`, the inhibition was -8% (enzyme activity, inhibitor; 1 µM).
For `Cc1sc(C(=O)NC2COC2)cc1-n1cc(NC(=O)Nc2c(F)cccc2Cl)cn1`, the remaining activity was 100% (enzyme activity, inhibitor; 10 µM).
`COc1cccc(CNC(=O)c2nc3scc(COCc4ccc(C(=O)O)cc4)c3c(=O)[nH]2)c1` gave a remaining binding of 100% (cell-free assay, competition with immobilised ligand; 1 µM).
`O=C1NC(=O)c2cc(Nc3ccc(F)cc3)c(Nc3ccc(F)cc3)cc21` gave a remaining signal of 83.3% (cell-free assay; 0.5 µM).
The remaining binding of `N#CC1(c2ccccn2)CCN(Cc2cc(C(=O)N3CCCC3)c(=O)n3ccccc23)CC1` is reported as 100% (cell-free assay, competition with immobilised ligand; 1 µM).
With `Cn1cnc(Br)c1C1=CN(c2ncnc3[nH]cnc23)CCS1` the inhibition was 43.1% (enzyme activity, inhibitor, radiometric; 50 nM).
For `CO[C@H]1CC[C@H](CNc2ccc(S(=O)(=O)NC(=O)c3ccc(N4CCN(CC5=C(c6ccc(Cl)cc6)CC(C)(C)CC5)CC4)cc3Oc3cnc4[nH]ccc4c3)cc2[N+](=O)[O-])CC1`, the remaining binding was 90% (cell-free assay, competition with immobilised ligand; 1 µM).
`COc1cc2ncnc(Nc3ccc(Oc4ccccc4)cc3C)c2cc1OC` gave an inhibition of 3% (enzyme activity, inhibitor; 1 µM).
With `CN([C@@H]1CCc2c(CC(=O)O)c3ccccc3n2C1)S(=O)(=O)c1ccc(F)cc1` the remaining binding was 100% (cell-free assay, competition with immobilised ligand; 1 µM).
The inhibition of `CN1CC(Oc2cnc(C#N)cc2-c2ccn3nc(NC(=O)C4CC4)cc3c2)C1` is reported as 1% (enzyme activity, inhibitor; 1 µM).
`Cc1ccc(NC(=O)c2ccc(CN3CCN(C)CC3)cc2)cc1Nc1nc(-c2cccnc2)cs1` gave a remaining signal of 95.4% (cell-free assay; 0.5 µM).
`CC(C)(C)c1nc2c(s1)c1nc(N)ncc1c1ccc(NS(=O)(=O)c3c(F)cccc3F)c(F)c12` gave a remaining activity of 102% (enzyme activity, inhibitor, radiometric; 1 µM).
With `CN(C)C1CCN(CC#Cc2nn(C3CCCC3)c3nc(NCc4ccccc4)ncc23)C1` (stereo not drawn) the inhibition was 6% (enzyme activity, inhibitor, FRET; 1 µM).
`C[C@H](c1cccc(C#N)c1)n1cc(Cl)cc(C(N)=O)c1=N` has a remaining binding of 97% (cell-free assay, competition with immobilised ligand; 1 µM).
`Nc1nc(Nc2ccc(S(N)(=O)=O)cc2)nn1C(=O)c1c(F)cccc1F` has a remaining signal of 92.2% (cell-free assay; 0.5 µM).
